Assay results from ChEMBL document CHEMBL2440054, “Largazole Arrests Cell Cycle at G1 Phase and Triggers Proteasomal Degradation of E2F1 in Lung Cancer Cells” (ACS Med Chem Lett, 2013).
Active and inactive are the calls of the source. The calls are words filed in the database; no cut-off is given here.

Assays:
[1] = system: A549; assay: Downregulation of p21 protein expression in human A549 cells at 0.1 uM after 4 hrs by Western blotting analysis in presence of protein synthesis inhibitor cycloheximide; format: functional, cell-based
[2] = biological target: Transcription factor E2F1 (Homo sapiens) (UniProt Q01094); assay: Induction of E2F1 degradation in human A549 cells at 0.1 uM after 12 hrs by Western blotting analysis in presence of proteasome inhibitor MG-132; format: cell-based
Sequence of Transcription factor E2F1 (Homo sapiens) (Q01094 whole entry): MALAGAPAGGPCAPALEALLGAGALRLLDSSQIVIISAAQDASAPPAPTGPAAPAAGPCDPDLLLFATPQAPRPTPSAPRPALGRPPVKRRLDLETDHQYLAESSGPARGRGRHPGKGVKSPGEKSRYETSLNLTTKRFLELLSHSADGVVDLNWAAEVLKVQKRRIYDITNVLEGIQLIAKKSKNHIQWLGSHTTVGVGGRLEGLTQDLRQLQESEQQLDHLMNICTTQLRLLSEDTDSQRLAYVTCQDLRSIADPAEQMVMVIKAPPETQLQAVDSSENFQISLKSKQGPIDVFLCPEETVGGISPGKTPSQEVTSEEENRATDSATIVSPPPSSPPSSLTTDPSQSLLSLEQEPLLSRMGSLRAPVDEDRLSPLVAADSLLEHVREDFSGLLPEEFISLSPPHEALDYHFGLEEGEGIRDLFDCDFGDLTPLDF
Method in brief: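 A549 cells pretreated 2 h with bortezomib (100 nM) or MG-132 (10 μM), then given largazole 0.1 μM for a further 12 h. Lysates Western blotted for E2F1.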

[3] = system: A549; assay: Downregulation of E2F1 in human A549 cell nucleus at 0.1 uM after 6 to 24 hrs by Western blotting analysis; format: functional, cell-based
Method in brief: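 A549 cells exposed to 0.1 μM largazole for indicated times. Cytoplasmic and nuclear fractions separated, then Western blotted for E2F1.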

[4] = biological target: Transcription factor E2F1 (Homo sapiens) (UniProt Q01094); assay: Induction of E2F1 degradation in human L78 cells at 0.1 uM after 12 to 24 hrs by Western blotting analysis; format: cell-based
Method in brief: (§1)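 Each cell line (16-HBE, 95D, L78, H1975, H460) treated with 0.1 μM largazole for indicated times. Lysates Western blotted for E2F1.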

[5] = biological target: Transcription factor E2F1 (Homo sapiens) (UniProt Q01094); assay: Induction of E2F1 degradation in human NCI-H1975 cells at 0.1 uM after 12 to 24 hrs by Western blotting analysis; format: cell-based; method in brief: as §1
[6] = biological target: T1, Retinoblastoma-associated protein (Homo sapiens) (UniProt P06400); assay: Dephosphorylation of Rb in human A549 cells assessed as increase in E2F1-HDAC1 interaction at 0.1 uM after 8 hrs by immunoprecipitation and Western blotting analysis; format: cell-based
T1 sequence (whole entry): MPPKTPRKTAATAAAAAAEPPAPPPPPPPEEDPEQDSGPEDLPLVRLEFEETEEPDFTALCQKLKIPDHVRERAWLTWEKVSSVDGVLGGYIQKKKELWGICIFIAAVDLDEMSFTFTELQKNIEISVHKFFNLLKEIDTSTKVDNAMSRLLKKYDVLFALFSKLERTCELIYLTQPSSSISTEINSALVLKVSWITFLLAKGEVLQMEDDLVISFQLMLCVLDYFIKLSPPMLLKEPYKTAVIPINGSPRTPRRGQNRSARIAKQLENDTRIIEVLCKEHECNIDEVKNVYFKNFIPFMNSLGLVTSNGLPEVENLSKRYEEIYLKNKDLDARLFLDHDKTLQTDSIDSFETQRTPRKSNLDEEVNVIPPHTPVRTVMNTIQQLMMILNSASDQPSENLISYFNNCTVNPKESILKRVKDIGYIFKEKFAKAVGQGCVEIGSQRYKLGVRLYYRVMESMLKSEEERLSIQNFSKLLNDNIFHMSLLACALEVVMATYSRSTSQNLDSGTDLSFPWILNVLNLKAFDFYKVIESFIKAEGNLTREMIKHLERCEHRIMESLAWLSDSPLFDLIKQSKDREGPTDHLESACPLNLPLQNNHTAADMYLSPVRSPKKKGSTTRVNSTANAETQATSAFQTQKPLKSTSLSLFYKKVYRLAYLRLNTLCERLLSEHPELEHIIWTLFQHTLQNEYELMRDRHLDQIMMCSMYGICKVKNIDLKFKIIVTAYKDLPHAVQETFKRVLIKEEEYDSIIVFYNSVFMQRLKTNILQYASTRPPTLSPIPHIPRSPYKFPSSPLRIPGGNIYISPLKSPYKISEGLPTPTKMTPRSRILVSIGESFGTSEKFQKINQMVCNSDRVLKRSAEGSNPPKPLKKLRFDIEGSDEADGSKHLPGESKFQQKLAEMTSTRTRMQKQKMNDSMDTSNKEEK
Method in brief: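 A549 cells treated with 0.1 μM largazole for 8 h and lysed. Lysates immunoprecipitated, then Western blotted with the indicated antibodies.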

[7] = system: A549; assay: Upregulation of p21 protein expression in human A549 cells at 0.1 uM after 6 hrs by Western blotting analysis in presence of Hsp90 inhibitor 17-AAG; format: functional, cell-based
Method in brief: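 A549 cells treated 6 h with 0.1 μM, with or without 1 μM 17-AAG, then lysed and Western blotted. p21 quantified by densitometry and normalized to β-actin.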

[8] = system: A549; assay: Downregulation of p21 protein expression in human A549 cells at 0.1 uM after 1 hr by Western blotting analysis in presence of protein synthesis inhibitor cycloheximide; format: functional, cell-based
[9] = system: A549; assay: Effect on CDK2 protein expression in human A549 cells at 0.1 uM after 6 to 36 hrs by Western blotting analysis; format: functional, cell-based
Method in brief: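 A549 cells exposed to 0.1 μM largazole over a time course, lysed, and Western blotted for cyclin D1, CDK2, CDK4, p21 and p27.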

[10] = system: A549; assay: Induction of apoptosis in human A549 cells assessed as decrease in pro-caspase-3 level at 0.1 uM after 48 hrs by Western blotting analysis; format: functional, cell-based
Method in brief: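 A549 cells given largazole 0.1 μM for indicated times, lysed, and Western blotted for pro-/cleaved caspase-9, caspase-8, pro-/active caspase-3 and PARP.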

[11] = system: A549; assay: Induction of apoptosis in human A549 cells assessed as increase in cleaved caspase-9 level at 0.1 uM after 48 hrs by Western blotting analysis; format: functional, cell-based
Method in brief: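 A549 cells exposed to 0.1 μM for a time course, then lysed and Western blotted. Read-outs are pro- and cleaved caspase-9, pro- and active caspase-3, and cleaved PARP.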

[12] = system: A549; assay: Cell cycle arrest in human A549 cells assessed as accumulation at S phase at 0.1 uM after 24 hrs by propidium iodide staining-based flow cytometric analysis (reference value: 48%); format: functional
[13] = system: A549; assay: Cell cycle arrest in human A549 cells assessed as accumulation at G1 phase at 0.1 uM after 24 hrs by propidium iodide staining-based flow cytometric analysis (reference value: 48.3%); format: functional
[14] = system: A549; assay: Cell cycle arrest in human A549 cells assessed as accumulation at G2 phase at 0.06 uM after 24 hrs by propidium iodide staining-based flow cytometric analysis (reference value: 3.7%); format: functional
[15] = system: NCI-H460; assay: Cytotoxicity against human NCI-H460 cells assessed as inhibition of colony formation pretreated for 24 hrs followed by seeding measured after 10 days by clonogenic assay; format: functional, cell-based
Method in brief: (§2)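 Soft-agar clonogenic assay. Cells pretreated 24 h with largazole or DMSO, then seeded in 0.3% soft agar upper layer over 0.6% soft agar lower layer. Colonies counted by microscope after 10 days. Mean ± SD of three independent experiments.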

[16] = system: A549; assay: Cytotoxicity against human A549 cells assessed as inhibition of colony formation pretreated for 24 hrs followed by seeding measured after 10 days by clonogenic assay; format: functional, cell-based; method in brief: as §2
[17] = Cytotoxicity against human 16HBE cells after 48 hrs by CCK-8 assay; format: cell-based; settings: 16HBE14o-
Method in brief: (§3)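 Cells treated with a range of largazole concentrations for 48 h. Proliferation read by CCK-8 assay; IC50 derived from the concentration series.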

[18] = system: NCI-H460; assay: Cytotoxicity against human NCI-H460 cells after 48 hrs by CCK-8 assay; format: functional, cell-based; settings: NCI-H460, 48 h; method in brief: as §3
[19] = Cytotoxicity against human GLC82 cells after 48 hrs by CCK-8 assay; format: functional, cell-based; settings: GLC82, 48 h; method in brief: as §3
[20] = biological target: Histone deacetylase 1 (Homo sapiens) (UniProt Q13547); settings: A549, 0.01 to 1 uM
Sequence of Histone deacetylase 1 (Homo sapiens) (Q13547 whole entry): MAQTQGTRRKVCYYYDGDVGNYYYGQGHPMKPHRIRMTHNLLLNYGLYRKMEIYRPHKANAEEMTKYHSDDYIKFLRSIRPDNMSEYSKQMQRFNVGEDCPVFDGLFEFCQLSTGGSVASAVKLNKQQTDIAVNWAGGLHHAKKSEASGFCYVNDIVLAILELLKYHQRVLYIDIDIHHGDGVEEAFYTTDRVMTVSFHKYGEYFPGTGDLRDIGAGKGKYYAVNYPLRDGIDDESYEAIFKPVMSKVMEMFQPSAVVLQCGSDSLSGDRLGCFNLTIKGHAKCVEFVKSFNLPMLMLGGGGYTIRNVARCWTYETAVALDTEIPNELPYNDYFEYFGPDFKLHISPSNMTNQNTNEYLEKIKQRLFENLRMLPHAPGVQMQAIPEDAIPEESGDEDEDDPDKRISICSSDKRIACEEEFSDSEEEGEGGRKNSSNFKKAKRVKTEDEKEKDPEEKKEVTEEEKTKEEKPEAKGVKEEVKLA

[21] = biological target: Histone deacetylase 1 (Homo sapiens) (UniProt Q13547); settings: A549, 0.1 uM

With `CCCCCCCC(=O)SCC/C=C/[C@@H]1CC(=O)NCc2nc(cs2)C2=N[C@@](C)(CS2)C(=O)N[C@@H](C(C)C)C(=O)O1` [LARGAZOLE] the Activity [1] was “Active”, the Activity [2] was “inactive” and the Activity [3] was “Active”. The Activity [4] was “Active”, the Activity [5] was “Active” and the Activity [6] was “Active”. The Activity [7] was “inactive”, the Activity [8] was “inactive” and the Activity [9] was “inactive”. For the same molecule, the Activity [10] was “Active”, the Activity [11] was “Active” and the Activity [12] was 8.5%. The Activity [13] was 88.2%, the Activity [14] was 3.1% and the inhibition [15] was “Dose-dependent effect”. For the same molecule, the inhibition [16] was “Dose-dependent effect”, the IC50 [17] was > 10000 nM and the IC50 [18] was 120 nM. The IC50 [19] was 190 nM, the inhibition [20] was “Active” and the inhibition [21] was “Active”.
